The source of these data is ChEMBL document CHEMBL1121953, “Carbon-7 substituted actinomycin D analogues as improved antitumor agents: synthesis and DNA-binding and biological properties” (J Med Chem, 1982).

Values after ≈ are worked out from the molar mass of the structure shown.

For orientation: ILS means the gain in survival time of treated over control animals, in per cent.

A short description of data set [1]: In vitro growth inhibitory activity for effect on melting temperature of DNA was determined. An outline of the steps:
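DNA thermal denaturation; ΔTm = Tm of DNA-drug complex minus Tm of DNA. Drug 1.4×10⁻⁴ M, DNA (P) 1.4×10⁻³ M in 0.01 M phosphate buffer pH 7.0 with 5×10⁻³ M EDTA and 5% dimethyl sulfoxide.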

Data set [2] in a line: Therapeutic Index measured as the MTD/MED ratio compared to that of compound 3. The note with it: read-out: Therapeutic index. An outline of the steps: (§1)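 Therapeutic index is MTD/MED, with ip dosing in 10% dimethyl sulfoxide-saline on a qd 1-4 or q4d 1, 5, 9 schedule. MED is the dose giving a 40% increase in life span over control in P-388-bearing mice. MTD is the LD10 in tumor-free male CDF1 mice (18-23 g) over 21 days, read from a log dose vs. percent mortality plot and averaged over 2-3 experiments.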

Data set [3] can be described thus: Therapeutic Index measured as the MTD/MED ratio compared to that of compound 4. The note with it: read-out: Therapeutic index. The gist of the method:
as §1

For another data set, the species on record is Homo sapiens. Description: In vitro growth inhibitory activity against human lymphoblastic leukemia cells. In kind it is functional. The note with it: read-out: ID50 (the source's name). The gist of the method:
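CCRF-CEM human lymphoblastic leukemia cells in log-phase growth; compounds dissolved in Me₂SO, final growth medium 1% Me₂SO.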

Data set [4] relates to P388. Kind of data set: Number of mice with P-388 lymphocytic leukemia cured( 0.3 mg/kg),ip; 1/7. Type of data set: functional, Mus musculus. An outline of the steps:
(§2)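 Male CDF1 mice (18-23 g) were inoculated ip with 10⁶ P-388 cells on day 0. Drug was given ip in 10% dimethyl sulfoxide-saline on days 1, 5 and 9. Test solutions were kept at 0-4 °C, protected from light, and checked periodically for stability and homogeneity by TLC and HPLC. Read-out was survival, median survival time, increase in life span and tumor-free cures per 7 animals.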

Data set [5] has as its system P388. Description: Number of mice with P-388 lymphocytic leukemia cured( 0.6 mg/kg),ip; 1/7. In kind it is functional, Mus musculus. An outline of the steps: as §2
For data set [6], the system named is P388. Kind of data set: Number of mice with P-388 lymphocytic leukemia cured( 1.2 mg/kg),ip; 3/7. Type of data set: functional, Mus musculus. An outline of the steps:
as §2

For data set [7], the system named is P388. Description: Number of mice with P-388 lymphocytic leukemia cured( 2.4 mg/kg),ip; 2/7. Type of data set: functional, Mus musculus. The gist of the method: as §2
Data set [8] relates to P388. Description: Number of mice with P-388 lymphocytic leukemia cured.( 0.15 mg/kg),ip; 0/7. Type of data set: functional, Mus musculus. The gist of the method: as §2
The subject of data set [9] is P388. Kind of data set: Number of mice with P-388 lymphocytic leukemia cured.( 1.8 mg/kg),ip; 3/7. In kind it is functional, Mus musculus.
For data set [10], the system named is P388. Description: Antitumor activity against P-388 lymphocytic leukemia in CDF1 hybrid male mice measured as percent increase in (1.2 mg/kg),ip. Type of data set: functional, Mus musculus. An outline of the steps: as §2
In data set [11] the test system is P388. Kind of data set: Antitumor activity against P-388 lymphocytic leukemia in CDF1 hybrid male mice measured as percent increase in lifespan( 0.15 mg/kg),ip. In kind it is functional. The note with it: Mus musculus. An outline of the steps:
as §2

Data set [12] concerns P388. Description: Antitumor activity against P-388 lymphocytic leukemia in CDF1 hybrid male mice measured as percent increase in lifespan( 0.3 mg/kg),ip. The note with it: Mus musculus. In kind it is functional. The gist of the method:
as §2

Data set [13] has as its system P388. Description: Antitumor activity against P-388 lymphocytic leukemia in CDF1 hybrid male mice measured as percent increase in lifespan( 0.6 mg/kg),ip. The note with it: Mus musculus. In kind it is functional. The gist of the method: as §2
The test system of data set [14] is P388. Description: Antitumor activity against P-388 lymphocytic leukemia in CDF1 hybrid male mice measured as percent increase in lifespan( 2.4 mg/kg),ip. Type of data set: functional. The note with it: Mus musculus. The gist of the method:
as §2

Data set [15] has as its system P388. Description: Antitumor activity against P-388 lymphocytic leukemia in CDF1 hybrid male mice measured as percent increase in lifespan(1.8 mg/kg),ip. Type of data set: functional, Mus musculus. The gist of the method: as §2
The subject of data set [16] is P388. Description: Antitumor activity against P-388 lymphocytic leukemia in CDF1 hybrid male mice measured as median survival time ( 2.4 mg/kg),ip. Type of data set: functional, Mus musculus. The gist of the method: as §2
Data set [17] concerns P388. Description: Maximum tolerated dose was compared to 7-(2,3-Epoxypropoxy)-actinomycin D against P-388 leukemia in mice(3 days). In kind it is functional, Mus musculus. The gist of the method:
(§3)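 Tumor-free male CDF1 mice (18-23 g) received a broad dose range ip in 10% dimethyl sulfoxide-saline, either on days 1, 5, 9 (three injections) or on 4 successive days (qd 1-4). Deaths were recorded over 21 days. MTD was the dose lethal to 10% (LD10), taken from a plot of log dose vs percent mortality. Average of two experiments.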

In data set [18] the test system is P388. Kind of data set: Maximum tolerated dose was compared to 7-(2,3-Epoxypropoxy)-actinomycin D against P-388 leukemia in mice(4 days). Type of data set: functional, Mus musculus. An outline of the steps: as §3
Data set [19] concerns P388. Kind of data set: Antitumor activity against P-388 lymphocytic leukemia in CDF1 hybrid male mice measured as median survival time (1.8 mg/kg),ip. Type of data set: functional, Mus musculus. An outline of the steps:
as §2

The subject of data set [20] is P388. Kind of data set: Minimum effective dose was compared to 7-(2,3-Epoxypropoxy)-actinomycin D against P-388 leukemia in mice(4 days). In kind it is functional, Mus musculus. An outline of the steps: (§4)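 MED was the dose (mg/kg) giving a 40% increase in life span over control in mice bearing ip P-388 leukemia. Drug was given ip in 10% dimethyl sulfoxide-saline on a q4d 1, 5, 9 (three injections) or qd 1-4 (four injections) schedule.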

Data set [21] relates to P388. Kind of data set: Minimum effective dose was determined compared to 7-(2,3-Epoxypropoxy)-actinomycin D against P-388 leukemia in mice(3 days). In kind it is functional, Mus musculus. More on the design: unit: mg/kg. An outline of the steps:
as §4

Data set [22] deals with P388. Description: Antitumor activity against P-388 lymphocytic leukemia in CDF1 hybrid male mice measured as median survival time ( 0.15 mg/kg),ip. Type of data set: functional, Mus musculus. The gist of the method: as §2
Data set [23] concerns P388. Description: Antitumor activity against P-388 lymphocytic leukemia in CDF1 hybrid male mice measured as median survival time ( 0.3 mg/kg),ip. Type of data set: functional, Mus musculus. The gist of the method:
as §2

Data set [24] deals with P388. Description: Antitumor activity against P-388 lymphocytic leukemia in CDF1 hybrid male mice measured as median survival time ( 0.6 mg/kg),ip. Type of data set: functional, Mus musculus. An outline of the steps: as §2
Data set [25] relates to P388. Kind of data set: Antitumor activity against P-388 lymphocytic leukemia in CDF1 hybrid male mice measured as median survival time ( 1.2 mg/kg),ip. In kind it is functional, Mus musculus. An outline of the steps:
as §2

On to `Cc1c2oc3c(C)c(OCC4CO4)cc(C(=O)N[C@H]4C(=O)N[C@@H](C(C)C)C(=O)N5CCC[C@H]5C(=O)N(C)CC(=O)N(C)[C@@H](C(C)C)C(=O)O[C@H]4C)c3nc-2c(C(=O)N[C@H]2C(=O)N[C@@H](C(C)C)C(=O)N3CCC[C@H]3C(=O)N(C)CC(=O)N(C)[C@@H](C(C)C)C(=O)O[C@H]2C)c(N)c1=O` (stereo partly specified), for which the DNA melting temperature shift (ΔTm) in data set [1] was found to be 6 °C.
With `Cc1c2oc3c(C)c(O)c(N)c(C(=O)N[C@@H]4C(=O)N[C@H](C(C)C)C(=O)N5CCC[C@H]5C(=O)N(C)CC(=O)N(C)[C@@H](C(C)C)C(=O)O[C@@H]4C)c3nc-2c(C(=O)N[C@@H]2C(=O)N[C@H](C(C)C)C(=O)N3CCC[C@H]3C(=O)N(C)CC(=O)N(C)[C@@H](C(C)C)C(=O)O[C@@H]2C)cc1=O`, the results for the selectivity ratio in [2] and in data set [3] were 15 and 10, respectively.
For `Cc1c2oc3c(C)c(OCC4CO4)cc(C(=O)N[C@@H]4C(=O)N[C@H](C(C)C)C(=O)N5CCC[C@H]5C(=O)N(C)CC(=O)N(C)[C@@H](C(C)C)C(=O)O[C@@H]4C)c3nc-2c(C(=O)N[C@@H]2C(=O)N[C@H](C(C)C)C(=O)N3CCC[C@H]3C(=O)N(C)CC(=O)N(C)[C@@H](C(C)C)C(=O)O[C@@H]2C)c(N)c1=O` (stereo partly specified), the IC50 in the data set filed under Homo sapiens was 9 ng/mL (≈ 6.78 nM). The Cure was 1 in the data set on P388 [4]; 1 in the data set with P388 [5]; 3 in the data set on P388 [6]; 2 in the data set with P388 [7]; 0 in the data set on P388 [8]; 3 in the data set with P388 [9]. Besides, the ILS in the data set on P388 [10] was 291%; in the data set with P388 [15], 300%. In the data set with P388 [11], this compound returned an ILS at 0.15 mg/kg of 164%. The ILS at 0.3 mg/kg in the data set with P388 [12] came to 263%. The compound also gave an ILS at 0.6 mg/kg in the data set on P388 [13] of 255%. Moreover, the ILS at 2.4 mg/kg in the data set with P388 [14] came to 136%. Moreover, the MST in the data set on P388 [16] is 26 days; in the data set with P388 [19] it was 44 days; in the data set with P388 [22], 29 days; with P388 [23], 40 days; in the data set with P388 [24], 41 days; with P388 [25], 43 days. Also, the MTD in the data set on P388 [17] amounted to 3.6; with P388 [18], 1.6. Moreover, the MED in the data set with P388 [20] came out at 0.0375; in the data set with P388 [21], 0.05.
